In ChEMBL document CHEMBL2321786, “Paclitaxel is an inhibitor and its boron dipyrromethene derivative is a fluorescent recognition agent for botulinum neurotoxin subtype A” (J Med Chem, 2013):
Active and inactive are the calls of the source. The calls are words filed in the database; no cut-off is given here.

Tests used:
[1] = molecular target: Botulinum neurotoxin type A (Clostridium botulinum) (UniProt P0DPI0); test: Inhibition of Clostridium botulinum recombinant neurotoxin A light chain using SNAPtide as substrate at 10 uM after 1 hr by FRET assay relative to control
In short: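 Single-point FRET at 10 μM ligand: 10 nM light chain, 8 μM SNAPtide, pH 8.2, 37 °C, 1 h incubation, triplicate. Cleavage read at ex 490/em 523 nm. Percent inhibition calculated against uninhibited cleavage at the same substrate and enzyme levels.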

[2] = molecular target: Botulinum neurotoxin type A (Clostridium botulinum) (UniProt P0DPI0); test: Binding affinity to nonactivated whole Clostridium botulinum biotinylated neurotoxin A in streptavidin-coated magnetic beads at 10 uM after 1 hr by fluorescence intensity assay relative to control
[3] = molecular target: Botulinum neurotoxin type A (Clostridium botulinum) (UniProt P0DPI0); test: Binding affinity to nonactivated whole Clostridium botulinum biotinylated neurotoxin A in streptavidin-coated magnetic beads using [14C] labeled compound at 10 uM relative to control
[4] = molecular target: Botulinum neurotoxin type A (Clostridium botulinum) (UniProt P0DPI0); test: Binding affinity to nonactivated whole Clostridium botulinum biotinylated neurotoxin A in streptavidin-coated magnetic beads using [14C] labeled compound at 50 uM relative to control
[5] = molecular target: Botulinum neurotoxin type A (Clostridium botulinum) (UniProt P0DPI0); test: Binding affinity to nonactivated whole Clostridium botulinum biotinylated neurotoxin A in streptavidin-coated magnetic beads using [14C] labeled compound at 25 uM relative to control
[6] = molecular target: Botulinum neurotoxin type A (Clostridium botulinum) (UniProt P0DPI0); test: Binding affinity to Clostridium botulinum recombinant biotinylated neurotoxin A light chain incubated for 15 mins by scintillation proximity assay
In short: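 Scintillation proximity binding: [3H]paclitaxel at each concentration incubated with 7 nM biotinylated light chain for 15 min at room temperature. Streptavidin-coated polyvinyltoluene SPA beads (2 mg/mL) then added. Run in triplicate, read at 1 h intervals by scintillation counting. Counts corrected for nonspecific binding/nonproximity effects.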

[7] = molecular target: Botulinum neurotoxin type A (Clostridium botulinum, UniProt P0DPI0); test: Inhibition of Clostridium botulinum recombinant neurotoxin A light chain using SNAPtide as substrate after 1 hr by FRET assay
In short: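 IC50 from a FRET dose-response: 10 nM light chain preincubated 30 min with inhibitor at 37 °C before adding SNAPtide (8 μM final). Fluorescence read at ex 490/em 523 nm and expressed relative to uninhibited cleavage. Triplicate wells with DMSO controls. IC50 from four-parameter nonlinear regression over two independent experiments.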

Sequence of Botulinum neurotoxin type A (Clostridium botulinum) (P0DPI0 2-448 limits assumed): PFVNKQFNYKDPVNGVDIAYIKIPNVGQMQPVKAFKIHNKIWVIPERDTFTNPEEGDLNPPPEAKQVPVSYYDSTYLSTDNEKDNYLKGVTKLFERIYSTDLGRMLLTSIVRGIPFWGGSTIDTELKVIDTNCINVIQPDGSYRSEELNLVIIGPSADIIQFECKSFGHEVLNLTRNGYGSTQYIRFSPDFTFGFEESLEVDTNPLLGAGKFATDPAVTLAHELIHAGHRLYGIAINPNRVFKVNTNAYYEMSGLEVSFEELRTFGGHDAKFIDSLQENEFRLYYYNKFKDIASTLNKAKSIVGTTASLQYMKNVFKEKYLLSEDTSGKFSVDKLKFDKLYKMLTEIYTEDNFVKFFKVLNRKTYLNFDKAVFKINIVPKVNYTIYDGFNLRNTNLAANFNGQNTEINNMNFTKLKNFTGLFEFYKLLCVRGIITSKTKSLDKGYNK
Sequence of Botulinum neurotoxin type A (P0DPI0 2-448 limits assumed): as above

Row | SMILES | inhibition [1] | Activity [2] | further results
1 | Nc1nc(N)c2nc(CNc3ccc(C(=O)N[C@@H](CCC(=O)O)C(=O)O)cc3)cnc2n1 | 11% | – | –
2 | CC(=O)O[C@H]1C(=O)[C@@]2(C)[C@H]([C@H](OC(=O)c3ccccc3)[C@]3(O)C[C@H](OC(=O)[C@H](O)[C@@H](NC(=O)CCC4=[N+]5C(C=C4)Cc4ccc(/C=C/c6ccccc6)n4[B-]5(F)F)c4ccccc4)C(C)=C1C3(C)C)[C@]1(OC(C)=O)CO[C@@H]1C[C@@H]2O (stereo partly drawn) | – | 46% | –
3 | OCC1(O)OC[C@@H](O)[C@@H](O)[C@@H]1O (stereo partly drawn) | 0% | – | Activity [3]: 5%
4 | CC[C@@]1([C@@H]2O[C@@H]([C@H]3O[C@@](O)(CO)[C@H](C)C[C@@H]3C)C[C@@H]2C)CC[C@H]([C@]2(C)CC[C@]3(C[C@H](O)[C@@H](C)[C@@H]([C@@H](C)[C@@H](OC)[C@H](C)C(=O)O)O3)O2)O1 | 38% | – | –
5 | CC(=O)O[C@H]1C(=O)[C@@]2(C)[C@H]([C@H](OC(=O)c3ccccc3)[C@]3(O)C[C@H](OC(=O)[C@H](O)[C@@H](NC(=O)CCC4=[N+]5C(C=C4)Cc4c(C)cc(C)n4[B-]5(F)F)c4ccccc4)C(C)=C1C3(C)C)[C@]1(OC(C)=O)CO[C@@H]1C[C@@H]2O (stereo partly drawn) | – | 22% | –
6 | CC(=O)O[C@H]1C(=O)[C@]2(C)[C@@H](OC(=O)CCNC(=O)c3ccc(-c4c5cc(F)c(=O)cc-5oc5cc(O)c(F)cc45)c(C(=O)O)c3)C[C@H]3OC[C@@]3(OC(C)=O)[C@H]2[C@H](OC(=O)c2ccccc2)[C@]2(O)C[C@H](OC(=O)[C@H](O)[C@@H](NC(=O)c3ccccc3)c3ccccc3)C(C)=C1C2(C)C | – | 4% | –
7 | N[C@@H](CCCc1c(CC[C@H](N)C(=O)O)c[n+](CCCC[C@H](N)C(=O)O)cc1CC[C@H](N)C(=O)O)C(=O)[O-] | 25% | – | –
8 | CC(=O)O[C@H]1C(=O)[C@@]2(C)[C@H]([C@H](OC(=O)c3ccccc3)[C@]3(O)C[C@H](OC(=O)[C@H](O)[C@@H](NC(=O)c4ccccc4)c4ccccc4)C(C)=C1C3(C)C)[C@]1(OC(C)=O)CO[C@@H]1C[C@@H]2O [PACLITAXEL] | 85% | – | Activity [4]: 7%; Activity [5]: 7%; Activity [6]: Active; IC50 [7]: 5.2 µM
